Assay results published in ChEMBL document CHEMBL4354843, “Structure-Based Design of a Potent and Selective Covalent Inhibitor for SRC Kinase That Targets a P-Loop Cysteine” (J Med Chem, 2020).
Active and inactive are the calls of the source. No cut-off for these calls is given here.

What was measured:
[1] = biological target: Mitogen-activated protein kinase 4 (Homo sapiens) (UniProt P31152); assay: Binding affinity to wild-type human partial length ERK4 (M1 to L365 residues) expressed in bacterial expression system assessed as residual binding level at 1 uM by Kinomescan method relative to control
[2] = biological target: Mitogen-activated protein kinase 6 (Homo sapiens) (UniProt Q16659); assay: Binding affinity to wild-type human partial length ERK3 (M1 to P413 residues) expressed in bacterial expression system assessed as residual binding level at 1 uM by Kinomescan method relative to control
[3] = biological target: Rho-associated protein kinase 2 (Homo sapiens) (UniProt O75116); assay: Binding affinity to wild-type human partial length ROCK2 (M1 to T431 residues) expressed in mammalian expression system assessed as residual binding level at 1 uM by Kinomescan method relative to control
[4] = biological target: Dual specificity protein kinase CLK1 (Homo sapiens) (UniProt P49759); assay: Binding affinity to wild-type human full length CLK1 (M1 to I484 residues) expressed in bacterial expression system assessed as residual binding level at 1 uM by Kinomescan method relative to control
In short: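 Active-site-directed KinomeScan competition binding panel covering 468 kinases, compound tested at 1 μM. Each readout is the kinase signal remaining with compound, expressed as a percentage of the DMSO control. […]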

[5] = biological target: Dual specificity testis-specific protein kinase 1 (Homo sapiens) (UniProt Q15569); assay: Binding affinity to wild-type human full length TESK1 (R37 to S626 residues) expressed in bacterial expression system assessed as residual binding level at 1 uM by Kinomescan method relative to control
Chain of Dual specificity testis-specific protein kinase 1 (Homo sapiens) (Q15569 whole entry, looked up, the tested form may be a part): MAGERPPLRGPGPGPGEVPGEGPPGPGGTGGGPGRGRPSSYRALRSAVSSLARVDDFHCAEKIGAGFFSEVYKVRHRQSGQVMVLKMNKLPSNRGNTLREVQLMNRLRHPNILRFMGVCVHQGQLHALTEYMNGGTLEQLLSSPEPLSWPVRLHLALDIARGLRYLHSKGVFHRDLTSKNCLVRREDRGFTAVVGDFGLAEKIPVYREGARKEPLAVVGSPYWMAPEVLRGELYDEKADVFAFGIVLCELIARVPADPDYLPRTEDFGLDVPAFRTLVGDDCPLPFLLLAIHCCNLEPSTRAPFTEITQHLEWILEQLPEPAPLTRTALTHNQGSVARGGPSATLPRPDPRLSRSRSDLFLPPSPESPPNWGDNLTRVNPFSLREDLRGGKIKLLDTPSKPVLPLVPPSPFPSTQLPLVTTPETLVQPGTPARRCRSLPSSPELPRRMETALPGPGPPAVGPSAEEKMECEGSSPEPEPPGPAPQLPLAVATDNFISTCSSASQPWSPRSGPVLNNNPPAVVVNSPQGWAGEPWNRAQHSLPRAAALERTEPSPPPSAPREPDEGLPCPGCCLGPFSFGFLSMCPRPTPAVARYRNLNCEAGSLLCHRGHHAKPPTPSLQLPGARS

[6] = biological target: Ribosomal protein S6 kinase alpha-5 (Homo sapiens) (UniProt O75582); assay: Binding affinity to wild-type human partial length N- terminal RPS6KA5 kinase domain 1 expressed in bacterial expression system assessed as residual binding level at 1 uM by Kinomescan method relative to control
[7] = biological target: Protein-tyrosine kinase 2-beta (Homo sapiens) (UniProt Q14289); assay: Binding affinity to wild-type human full length PYK2 (M1 to E967 residues) expressed in bacterial expression system assessed as residual binding level at 1 uM by Kinomescan method relative to control
In short: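 Active-site-directed competition binding panel (KinomeScan) covering 468 kinases. Test agent was screened at 1 μM. The read-out is the remaining kinase signal expressed relative to a DMSO control. Scores above 35%, taken as weak binding, were not reported.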

[8] = biological target: Interferon-induced, double-stranded RNA-activated protein kinase (Homo sapiens) (UniProt P19525); assay: Binding affinity to wild-type human partial length PRKR (F247 to C551 residues) expressed in bacterial expression system assessed as residual binding level at 1 uM by Kinomescan method relative to control
[9] = test system: Phosphatidylinositol 4,5-bisphosphate 3-kinase catalytic subunit alpha isoform (Homo sapiens), P42336 [C420R]; assay: Binding affinity to human partial length PIK3CA C420R mutant (R108 to N1068 residues) expressed in mammalian expression system assessed as residual binding level at 1 uM by Kinomescan method relative to control
Chain of Phosphatidylinositol 4,5-bisphosphate 3-kinase catalytic subunit alpha isoform (Homo sapiens), P42336 [C420R] (P42336 whole entry C420R, the tested form may be a part, canonical isoform): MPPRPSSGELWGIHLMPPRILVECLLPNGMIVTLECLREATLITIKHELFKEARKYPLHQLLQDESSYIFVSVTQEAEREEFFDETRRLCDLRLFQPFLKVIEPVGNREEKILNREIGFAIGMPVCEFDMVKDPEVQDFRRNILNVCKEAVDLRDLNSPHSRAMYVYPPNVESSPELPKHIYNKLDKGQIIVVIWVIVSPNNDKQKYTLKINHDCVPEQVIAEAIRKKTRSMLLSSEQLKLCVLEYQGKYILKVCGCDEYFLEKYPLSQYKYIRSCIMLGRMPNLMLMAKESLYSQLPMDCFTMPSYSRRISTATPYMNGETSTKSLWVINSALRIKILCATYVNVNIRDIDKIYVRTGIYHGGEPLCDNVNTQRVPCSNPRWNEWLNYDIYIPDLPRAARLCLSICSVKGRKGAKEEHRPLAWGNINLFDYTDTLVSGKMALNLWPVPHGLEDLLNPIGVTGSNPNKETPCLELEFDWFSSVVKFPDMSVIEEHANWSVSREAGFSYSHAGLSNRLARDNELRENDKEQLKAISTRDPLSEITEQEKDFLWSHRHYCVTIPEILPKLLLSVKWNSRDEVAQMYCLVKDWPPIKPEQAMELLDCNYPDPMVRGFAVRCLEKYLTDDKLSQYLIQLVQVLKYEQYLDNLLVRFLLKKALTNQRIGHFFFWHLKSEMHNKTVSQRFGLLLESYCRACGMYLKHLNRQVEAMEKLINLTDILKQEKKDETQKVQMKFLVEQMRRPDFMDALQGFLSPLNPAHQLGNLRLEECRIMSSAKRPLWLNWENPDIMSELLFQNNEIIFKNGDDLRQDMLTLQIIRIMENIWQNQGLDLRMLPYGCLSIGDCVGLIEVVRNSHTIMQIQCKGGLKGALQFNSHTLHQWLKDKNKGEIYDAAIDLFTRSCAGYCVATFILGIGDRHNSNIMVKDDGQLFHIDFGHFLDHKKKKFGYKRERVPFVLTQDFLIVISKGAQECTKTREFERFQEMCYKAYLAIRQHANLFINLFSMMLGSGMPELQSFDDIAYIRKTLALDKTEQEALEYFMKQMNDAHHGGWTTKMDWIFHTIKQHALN
In short: (§1)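 KinomeScan active site-directed competition binding panel (468 kinases), compound tested at 1 μM. Result expressed as remaining kinase signal versus DMSO control (percent of control).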

[10] = biological target: Fibroblast growth factor receptor 1 (Homo sapiens, UniProt P11362); assay: Inhibition of recombinant human His-tagged FGFR1 (308 to 731 residues) expressed in baculovirus expression system using tyrosine-4 peptide as substrate incubated for 1 hr by Z'-LYTE assay
[11] = biological target: Tyrosine-protein kinase Fyn (Homo sapiens) (UniProt P06241); assay: Binding affinity to wild-type human partial length FYN (T243 to L534 residues) expressed in bacterial expression system assessed as residual binding level at 1 uM by Kinomescan method relative to control
Chain of Tyrosine-protein kinase Fyn (Homo sapiens) (P06241 2-537 limits assumed): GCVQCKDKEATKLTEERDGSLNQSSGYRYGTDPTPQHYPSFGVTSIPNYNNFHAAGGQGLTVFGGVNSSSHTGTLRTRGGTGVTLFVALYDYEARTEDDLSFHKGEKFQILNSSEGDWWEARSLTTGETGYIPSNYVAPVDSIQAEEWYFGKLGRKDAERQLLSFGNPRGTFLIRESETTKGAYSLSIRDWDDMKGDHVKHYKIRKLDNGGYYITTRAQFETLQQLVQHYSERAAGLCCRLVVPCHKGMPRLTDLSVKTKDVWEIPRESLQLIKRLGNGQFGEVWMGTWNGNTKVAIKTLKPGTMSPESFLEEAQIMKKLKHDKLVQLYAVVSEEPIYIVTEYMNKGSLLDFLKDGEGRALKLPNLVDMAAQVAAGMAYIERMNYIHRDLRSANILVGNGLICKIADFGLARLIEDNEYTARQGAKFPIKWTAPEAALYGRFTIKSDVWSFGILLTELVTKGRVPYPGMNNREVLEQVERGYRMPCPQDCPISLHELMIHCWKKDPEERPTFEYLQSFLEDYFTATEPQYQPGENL
In short: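 Active-site-directed competition binding panel of 468 kinases (KinomeScan), compound at 1 μM. The read-out is kinase remaining bound, given as a percentage of the DMSO control. […]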

[12] = biological target: Myosin-IIIa (Homo sapiens) (UniProt Q8NEV4); assay: Binding affinity to wild-type human partial length MYO3A (M1 to K338 residues) expressed in bacterial expression system assessed as residual binding level at 1 uM by Kinomescan method relative to control
[13] = biological target: Peripheral plasma membrane protein CASK (Homo sapiens) (UniProt O14936); assay: Binding affinity to wild-type human partial length CASK (M1 to H315 residues) expressed in mammalian expression system assessed as residual binding level at 1 uM by Kinomescan method relative to control
Chain of Peripheral plasma membrane protein CASK (Homo sapiens) (O14936 whole entry, the tested form may be a part, canonical isoform): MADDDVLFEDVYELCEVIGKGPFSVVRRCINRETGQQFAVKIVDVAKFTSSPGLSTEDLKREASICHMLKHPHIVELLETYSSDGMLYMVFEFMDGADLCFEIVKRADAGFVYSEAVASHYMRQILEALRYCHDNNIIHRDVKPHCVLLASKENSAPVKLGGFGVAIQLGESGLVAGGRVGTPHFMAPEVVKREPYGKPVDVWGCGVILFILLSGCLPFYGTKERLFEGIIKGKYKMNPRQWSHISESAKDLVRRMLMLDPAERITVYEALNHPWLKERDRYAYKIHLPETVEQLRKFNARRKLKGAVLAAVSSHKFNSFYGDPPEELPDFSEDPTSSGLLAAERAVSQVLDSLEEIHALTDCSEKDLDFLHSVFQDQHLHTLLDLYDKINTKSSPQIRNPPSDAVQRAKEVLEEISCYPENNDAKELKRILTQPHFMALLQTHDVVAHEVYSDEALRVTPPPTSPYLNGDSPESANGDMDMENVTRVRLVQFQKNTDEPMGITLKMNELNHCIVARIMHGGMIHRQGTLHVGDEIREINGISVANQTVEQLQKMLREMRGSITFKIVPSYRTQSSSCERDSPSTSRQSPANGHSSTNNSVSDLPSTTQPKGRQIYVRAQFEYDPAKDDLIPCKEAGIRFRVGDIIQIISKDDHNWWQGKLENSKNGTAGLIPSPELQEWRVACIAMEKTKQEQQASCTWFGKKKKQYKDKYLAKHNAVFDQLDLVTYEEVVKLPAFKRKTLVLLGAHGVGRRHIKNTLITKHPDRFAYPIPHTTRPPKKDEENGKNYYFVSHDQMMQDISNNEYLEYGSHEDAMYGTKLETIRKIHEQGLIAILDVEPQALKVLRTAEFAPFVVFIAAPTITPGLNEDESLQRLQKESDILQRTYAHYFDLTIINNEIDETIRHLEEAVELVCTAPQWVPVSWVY

[14] = test system: Phosphatidylinositol 4,5-bisphosphate 3-kinase catalytic subunit alpha isoform (Homo sapiens), P42336 [E545A]; assay: Binding affinity to human partial length PIK3CA E545A mutant (R108 to N1068 residues) expressed in mammalian expression system assessed as residual binding level at 1 uM by Kinomescan method relative to control; in short: as §1
Chain of Phosphatidylinositol 4,5-bisphosphate 3-kinase catalytic subunit alpha isoform (Homo sapiens), P42336 [E545A] (P42336 whole entry E545A, the tested form may be a part, canonical isoform): as the sequence (P42336 whole entry C420R, the tested form may be a part, canonical isoform) above, with R420C, E545A counted along it

Mus musculus = assay: In vivo inhibition of SRC in C57B6 mouse assessed as blocking of SRC pulldown at 5 mg/kg, ip measured after 2 to 4 hrs by Western blot analysis; type: functional, organism-based
In short: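 Adult C57B6 mice, n = 2 per condition. Three intraperitoneal doses of 5 mg/kg, given every 12 h; vehicle is 5% DMSO/95% D5W. Spleens harvested 2 or 4 h after the last dose, homogenized and lysed in M-PER with protease/phosphatase inhibitors. Lysate incubated with 1 μM biotinylated probe TL13-68 overnight at 4 °C, streptavidin pulldown, SRC detected by Western blot.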

[15] = biological target: Rhodopsin kinase GRK1 (Homo sapiens) (UniProt Q15835); assay: Binding affinity to wild-type human full length GRK1 (M1 to S563 residues) expressed in mammalian expression system assessed as residual binding level at 1 uM by Kinomescan method relative to control
Chain of Rhodopsin kinase GRK1 (Homo sapiens) (Q15835 whole entry, the tested form may be a part): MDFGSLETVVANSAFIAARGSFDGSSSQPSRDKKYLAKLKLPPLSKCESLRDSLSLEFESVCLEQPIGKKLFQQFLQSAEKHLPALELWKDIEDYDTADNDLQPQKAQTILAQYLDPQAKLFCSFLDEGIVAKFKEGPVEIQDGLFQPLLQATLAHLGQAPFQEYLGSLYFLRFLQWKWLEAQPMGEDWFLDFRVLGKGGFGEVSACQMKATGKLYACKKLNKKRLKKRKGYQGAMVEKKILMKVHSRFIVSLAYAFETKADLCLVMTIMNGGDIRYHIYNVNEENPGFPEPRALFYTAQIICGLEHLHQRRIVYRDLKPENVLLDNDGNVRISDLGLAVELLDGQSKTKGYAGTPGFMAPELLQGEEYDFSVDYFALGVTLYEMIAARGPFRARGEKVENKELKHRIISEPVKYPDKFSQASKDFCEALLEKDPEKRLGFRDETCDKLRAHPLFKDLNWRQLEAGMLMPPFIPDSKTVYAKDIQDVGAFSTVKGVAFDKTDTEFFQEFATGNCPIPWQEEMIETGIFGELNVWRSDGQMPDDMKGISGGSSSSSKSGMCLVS
In short: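 KinomeScan, an active site-directed competition binding panel of 468 kinases. The test compound was at 1 μM. The readout is remaining kinase binding as a percentage of the DMSO control. Scores above 35% were treated as weak binding and not listed.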

[16] = test system: Epidermal growth factor receptor (Homo sapiens), P00533 [L858R,T790M]; assay: Binding affinity to human partial length EGFR L858R/T790M double mutant (R669 to V1011 residues) expressed in mammalian expression system assessed as residual binding level at 1 uM by Kinomescan method relative to control; in short: as §1
[17] = test system: Receptor-type tyrosine-protein kinase FLT3 (Homo sapiens), P36888 [D835V]; assay: Binding affinity to human partial length FLT3 D835V mutant (V592 to Y969 residues) expressed in bacterial expression system assessed as residual binding level at 1 uM by Kinomescan method relative to control; in short: as §1
[18] = biological target: Protein kinase C delta type (Homo sapiens) (UniProt Q05655); assay: Binding affinity to wild-type human partial length PRKCD (Q328 to D676 residues) expressed in bacterial expression system assessed as residual binding level at 1 uM by Kinomescan method relative to control
[19] = test system: Phosphatidylinositol 4,5-bisphosphate 3-kinase catalytic subunit alpha isoform (Homo sapiens), P42336 [H1047L]; assay: Binding affinity to human partial length PIK3CA H1047L mutant (R108 to N1068 residues) expressed in mammalian expression system assessed as residual binding level at 1 uM by Kinomescan method relative to control; in short: as §1

C=CC(=O)Nc1ccccc1Nc1nc(Nc2ccc(N3CCN(C)CC3)cc2)ncc1C(=O)Nc1c(C)cccc1Cl
Activity [1]: 100% | Activity [2]: 100% | Activity [3]: 100% | Activity [4]: 100% | Activity [5]: 100% | Activity [6]: 100% | Activity [7]: 100% | Activity [8]: 100% | Activity [9]: 100% | IC50 [10]: 8.34 µM | Activity [11]: 2% | Activity [12]: 100% | Activity [13]: 73% | Activity [14]: 94% | inhibition (Mus musculus): Active | Activity [15]: 69% | Activity [16]: 100% | Activity [17]: 91% | Activity [18]: 100% | Activity [19]: 71%
